These results are taken from ChEMBL document CHEMBL3352363, “1,4-disubstituted-[1,2,3]triazolyl-containing analogues of MT-II: design, synthesis, conformational analysis, and biological activity” (J Med Chem, 2014).

Common to all, as to assay type: functional, cell-based
One assay deals with Melanocortin receptor 3 (Mus musculus, UniProt P33033). The assay is described as follows: Activity at mouse MC3R expressed in HEK293 cells assessed as cAMP accumulation by CRE/beta-galactosidase reporter gene assay. The method, boiled down:
(§1)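 Stably transfected HEK-293 cells transiently transfected with 4 μg CRE/β-galactosidase reporter, 5000–15000 cells plated on collagen-treated wells overnight. Lysates frozen −80 °C; ONPG substrate at 37 °C, OD405 normalized to protein (OD595).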
On the technique in general: Cyclic AMP is a second messenger, typically raised through Gs and lowered through Gi signalling.

The target in a further assay is Melanocortin receptor 4 (Mus musculus, UniProt P56450). The experiment in a line: Activity at mouse MC4R expressed in HEK293 cells assessed as cAMP accumulation by CRE/beta-galactosidase reporter gene assay. In short, it runs like this:
as §1

The target in another assay is Melanocortin receptor 5 (Mus musculus, UniProt P41149). The assay is described as follows: Activity at mouse MC5R expressed in HEK293 cells assessed as cAMP accumulation by CRE/beta-galactosidase reporter gene assay. In short, it runs like this:
as §1

Assay [1] concerns the target Melanocyte-stimulating hormone receptor (Mus musculus, UniProt Q01727). The assay is described as follows: Activity at mouse MC1R expressed in HEK293 cells assessed as cAMP accumulation by CRE/beta-galactosidase reporter gene assay. The method, boiled down: as §1

Molecules are shown by their SMILES. Where a SMILES comes first, the peptide text is derived from it. Bridges are numbered along the chain shown (N, C = ends). Triazole bridges read from a SMILES are 1,4-linked. [ ]: non-standard residue; d: D form. Lys(N3) = [N-]=[N+]=NCCCC[C@H](N)C(=O)O; Nle = CCCC[C@H](N)C(=O)O; Pra = C#CC[C@H](N)C(=O)O

Chain of Melanocortin receptor 4 (P56450 whole entry): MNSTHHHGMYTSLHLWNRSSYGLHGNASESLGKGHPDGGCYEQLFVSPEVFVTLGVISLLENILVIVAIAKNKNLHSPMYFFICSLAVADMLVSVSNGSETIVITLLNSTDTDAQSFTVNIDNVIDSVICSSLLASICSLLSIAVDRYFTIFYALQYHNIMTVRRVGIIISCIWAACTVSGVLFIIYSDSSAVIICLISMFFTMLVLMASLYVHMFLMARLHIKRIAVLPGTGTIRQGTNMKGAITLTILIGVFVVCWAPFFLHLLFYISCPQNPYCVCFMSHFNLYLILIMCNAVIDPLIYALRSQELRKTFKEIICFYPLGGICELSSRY
Chain of Melanocortin receptor 3 (P33033 whole entry): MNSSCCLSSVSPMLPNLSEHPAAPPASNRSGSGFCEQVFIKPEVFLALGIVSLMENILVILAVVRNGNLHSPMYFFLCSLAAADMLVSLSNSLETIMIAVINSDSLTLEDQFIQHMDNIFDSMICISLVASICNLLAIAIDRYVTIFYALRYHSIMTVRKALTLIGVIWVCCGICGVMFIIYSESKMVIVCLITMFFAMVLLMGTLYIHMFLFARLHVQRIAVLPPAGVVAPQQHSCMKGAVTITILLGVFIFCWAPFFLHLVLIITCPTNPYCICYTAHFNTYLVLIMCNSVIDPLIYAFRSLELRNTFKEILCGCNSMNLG
Chain of Melanocyte-stimulating hormone receptor (Q01727 whole entry): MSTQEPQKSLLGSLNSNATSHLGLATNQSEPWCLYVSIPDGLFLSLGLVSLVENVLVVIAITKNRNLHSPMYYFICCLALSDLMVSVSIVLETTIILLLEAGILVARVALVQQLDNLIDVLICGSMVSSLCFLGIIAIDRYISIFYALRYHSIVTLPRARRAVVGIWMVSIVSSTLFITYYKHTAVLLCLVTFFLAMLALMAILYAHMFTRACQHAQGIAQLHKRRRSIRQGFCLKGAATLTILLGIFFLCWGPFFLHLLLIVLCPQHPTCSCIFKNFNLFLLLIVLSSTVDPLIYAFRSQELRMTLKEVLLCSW
Chain of Melanocortin receptor 5 (P41149 whole entry): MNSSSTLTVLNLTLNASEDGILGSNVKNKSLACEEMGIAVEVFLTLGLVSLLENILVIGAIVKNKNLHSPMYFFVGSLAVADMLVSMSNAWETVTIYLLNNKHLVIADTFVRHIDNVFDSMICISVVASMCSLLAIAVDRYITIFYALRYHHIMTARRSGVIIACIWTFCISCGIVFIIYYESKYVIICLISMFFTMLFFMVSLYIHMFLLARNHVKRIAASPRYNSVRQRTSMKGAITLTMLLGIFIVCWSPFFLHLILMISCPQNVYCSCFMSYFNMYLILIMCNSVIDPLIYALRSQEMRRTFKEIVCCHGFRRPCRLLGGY

For the compound `CCCC[C@H](NC(C)=O)C(=O)N[C@@H](CC(=O)O)C(=O)N[C@@H](Cc1c[nH]cn1)C(=O)N[C@H](Cc1ccccc1)C(=O)N[C@@H](CCCN=C(N)N)C(=O)N[C@@H](Cc1c[nH]c2ccccc12)C(=O)N[C@@H](CCCCN)C(N)=O`, the values for the EC50 on Melanocortin receptor 3 and at Melanocortin receptor 4 were 1100 pM and 210 pM, respectively.

Regarding `C#CC[C@H](NC(=O)[C@H](Cc1c[nH]c2ccccc12)NC(=O)[C@H](CCCNC(=N)N)NC(=O)[C@@H](Cc1ccccc1)NC(=O)[C@H](Cc1cnc[nH]1)NC(=O)[C@H](CCCCN=[N+]=[N-])NC(=O)[C@H](CCCC)NC(C)=O)C(N)=O`, at Melanocortin receptor 5, the EC50 (as a rule, the concentration at which the effect is half-maximal) came out at 1900 pM.

On to `CCCCCC[C@H](NC(=O)[C@H](Cc1c[nH]c2ccccc12)NC(=O)[C@H](CCCNC(=N)N)NC(=O)[C@@H](Cc1ccccc1)NC(=O)[C@H](Cc1cnc[nH]1)NC(=O)[C@H](CN=[N+]=[N-])NC(=O)[C@H](CCCC)NC(C)=O)C(N)=O`, for which the EC50 came out at 530 pM in assay [1], 1320 pM on Melanocortin receptor 3, 130 pM on Melanocortin receptor 5 and 140 pM on Melanocortin receptor 4.

Turning to `CCCC[C@H](NC(C)=O)C(=O)N[C@H]1Cc2cn(nn2)CCCC[C@@H](C(N)=O)NC(=O)[C@H](Cc2c[nH]c3ccccc23)NC(=O)[C@H](CCCNC(=N)N)NC(=O)[C@@H](Cc2ccccc2)NC(=O)[C@H](Cc2cnc[nH]2)NC1=O`, the EC50 is 5180 pM in assay [1], 3140 pM at Melanocortin receptor 3, 1930 pM on Melanocortin receptor 5 and 1620 pM at Melanocortin receptor 4.

`CCCC[C@H](NC(C)=O)C(=O)N[C@H]1CCc2cn(nn2)CCC[C@@H](C(N)=O)NC(=O)[C@H](Cc2c[nH]c3ccccc23)NC(=O)[C@H](CCCNC(=N)N)NC(=O)[C@@H](Cc2ccccc2)NC(=O)[C@H](Cc2cnc[nH]2)NC1=O`: the EC50 in assay [1] is 110 pM; at Melanocortin receptor 3 it was 290 pM; at Melanocortin receptor 5, 340 pM; at Melanocortin receptor 4, 220 pM.

As to `CCCC[C@H](NC(C)=O)C(=O)N[C@H]1CCCc2cn(nn2)CC[C@@H](C(N)=O)NC(=O)[C@H](Cc2c[nH]c3ccccc23)NC(=O)[C@H](CCCNC(=N)N)NC(=O)[C@@H](Cc2ccccc2)NC(=O)[C@H](Cc2cnc[nH]2)NC1=O`, the EC50 in assay [1] came to 100 pM; on Melanocortin receptor 3 it was 210 pM; on Melanocortin receptor 5, 42 pM; on Melanocortin receptor 4 it was 51 pM.

In the case of `CCCC[C@H](NC(C)=O)C(=O)N[C@H]1CCCCc2cn(nn2)C[C@@H](C(N)=O)NC(=O)[C@H](Cc2c[nH]c3ccccc23)NC(=O)[C@H](CCCNC(=N)N)NC(=O)[C@@H](Cc2ccccc2)NC(=O)[C@H](Cc2cnc[nH]2)NC1=O`, the EC50 in assay [1] is 87 pM; on Melanocortin receptor 3, 200 pM.

For `CCCC[C@H](NC(C)=O)C(=O)N[C@H]1CCCn2cc(nn2)CC[C@@H](C(N)=O)NC(=O)[C@H](Cc2c[nH]c3ccccc23)NC(=O)[C@H](CCCNC(=N)N)NC(=O)[C@@H](Cc2ccccc2)NC(=O)[C@H](Cc2cnc[nH]2)NC1=O`, the EC50 in assay [1] was found to be 710 pM; on Melanocortin receptor 3, 1910 pM; at Melanocortin receptor 5, 1880 pM; on Melanocortin receptor 4, 850 pM.

Consider `CCCC[C@H](NC(C)=O)C(=O)N[C@H]1CCn2cc(nn2)CCC[C@@H](C(N)=O)NC(=O)[C@H](Cc2c[nH]c3ccccc23)NC(=O)[C@H](CCCNC(=N)N)NC(=O)[C@@H](Cc2ccccc2)NC(=O)[C@H](Cc2cnc[nH]2)NC1=O`, for which the EC50 in assay [1] came out at 74 pM; at Melanocortin receptor 3 it was 200 pM; at Melanocortin receptor 5, 45 pM; on Melanocortin receptor 4, 48 pM.

Consider `CCCC[C@H](NC(C)=O)C(=O)N[C@H]1Cn2cc(nn2)CCCC[C@@H](C(N)=O)NC(=O)[C@H](Cc2c[nH]c3ccccc23)NC(=O)[C@H](CCCNC(=N)N)NC(=O)[C@@H](Cc2ccccc2)NC(=O)[C@H](Cc2cnc[nH]2)NC1=O`, for which the results for the EC50 (in assay [1]; at Melanocortin receptor 3; on Melanocortin receptor 4) were 530 pM, 600 pM and 140 pM, respectively.

With `CCCC[C@H](NC(C)=O)C(=O)N[C@H]1CCc2cn(nn2)CC[C@@H](C(N)=O)NC(=O)[C@H](Cc2c[nH]c3ccccc23)NC(=O)[C@H](CCCNC(=N)N)NC(=O)[C@@H](Cc2ccccc2)NC(=O)[C@H](Cc2cnc[nH]2)NC1=O`, the EC50 in assay [1] was found to be 320 pM; on Melanocortin receptor 3, 630 pM; on Melanocortin receptor 5, 150 pM; on Melanocortin receptor 4, 140 pM.

For `CCCC[C@H](NC(C)=O)C(=O)N[C@H]1CCn2cc(nn2)CC[C@@H](C(N)=O)NC(=O)[C@H](Cc2c[nH]c3ccccc23)NC(=O)[C@H](CCCNC(=N)N)NC(=O)[C@@H](Cc2ccccc2)NC(=O)[C@H](Cc2cnc[nH]2)NC1=O`, the EC50 in assay [1] was determined as 200 pM; on Melanocortin receptor 3, 290 pM; on Melanocortin receptor 5, 70 pM; at Melanocortin receptor 4, 67 pM.

For `CCCC[C@H](NC(C)=O)C(=O)N[C@H]1CCCCn2cc(nn2)C[C@@H](C(N)=O)NC(=O)[C@H](Cc2c[nH]c3ccccc23)NC(=O)[C@H](CCCNC(=N)N)NC(=O)[C@@H](Cc2ccccc2)NC(=O)[C@H](Cc2cnc[nH]2)NC1=O` (Ac-[Nle][Lys(N3)]H[dF]RW[Pra]-NH2; triazole 2-7), the EC50 worked out at 850 pM in assay [1], 3700 pM on Melanocortin receptor 3, 1760 pM on Melanocortin receptor 5 and 580 pM at Melanocortin receptor 4.
